Laboratory results as given in ChEMBL document CHEMBL2434878, “Synthesis and antimycobacterial activity of analogues of the bioactive natural products sampangine and cleistopholine” (Eur J Med Chem, 2013).
≈ marks a conversion by molar mass, not a printed value.

Experiments:
[1] = system: Mycobacterium tuberculosis; experiment: Antimicrobial activity against Mycobacterium tuberculosis H37Rv ATCC 27294 expressing luciferase reporter gene assessed as growth inhibition at 0.1 uM after 6 days by luminometry relative to control; type: functional; settings: H37Rv ATCC 27294, 144 h, read-out: GI
In short: (§1)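 Single-concentration screen of the luminescent H37Rv reporter strain in 7H9-10% FCS, inoculated at 50,000 RLU/ml, 6 days at 37 °C. Luminescence was read after n-decanal addition. Percent inhibition is versus the untreated culture, as the mean of triplicate cultures.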

[2] = system: Mycobacterium tuberculosis; experiment: Antimicrobial activity against Mycobacterium tuberculosis H37Rv ATCC 27294 expressing luciferase reporter gene assessed as growth inhibition at 1 uM after 6 days by luminometry relative to control; type: functional; settings: H37Rv ATCC 27294, 144 h, read-out: GI; in short: as §1
[3] = system: Mycobacterium tuberculosis; experiment: Antimicrobial activity against Mycobacterium tuberculosis H37Rv ATCC 27294 expressing luciferase reporter gene assessed as growth inhibition at 10 uM after 6 days by luminometry relative to control; type: functional; settings: H37Rv ATCC 27294, 144 h, read-out: GI; in short: as §1
Mycobacterium ulcerans = experiment: Antimicrobial activity against Mycobacterium ulcerans 1615 expressing luciferase reporter gene assessed as growth inhibition after 6 days by luminometry; type: functional; settings: Mycobacterium ulcerans, 1615, 144 h
In short: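 Luminescent M. ulcerans 1615 carrying pSMT1 luciferase plasmid, grown at 32 °C in 7H9 with 10% OADC and 0.2% glycerol. Serial dilutions from 10 mM DMSO stocks in 7H9 + 10% FCS; bacteria dosed at 50,000 RLU/ml, triplicate wells. After 6 days, light read over 10 s following 1% n-decanal in ethanol. GI50 taken at 50% growth reduction versus untreated culture.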

[4] = Antimicrobial activity against Mycobacterium avium subsp. avium ATCC 19698 expressing luciferase reporter gene assessed as growth inhibition after 6 days by luminometry; type: functional; settings: ATCC 19698, 144 h
[5] = system: Mycobacterium avium subsp. paratuberculosis; experiment: Antimicrobial activity against Mycobacterium avium subsp. paratuberculosis ATCC 15769 expressing luciferase reporter gene assessed as growth inhibition after 6 days by luminometry; type: functional; settings: ATCC 15769, 144 h
[6] = system: Mycobacterium tuberculosis; experiment: Antimicrobial activity against Mycobacterium tuberculosis H37Rv ATCC 27294 expressing luciferase reporter gene infected in mouse J774 macrophages assessed as intracellular growth inhibition at 0.5 uM after 4 days by luminometry relative to untreated control; type: functional; settings: H37Rv ATCC 27294, J774, 96 h, read-out: GI
In short: (§2)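 J774.A1 murine macrophages were seeded at 40,000 cells/well, recovered overnight and infected with luminescent H37Rv. From 24 h post-infection, cells were treated for 4 days in DMEM with penicillin and fungizone, without gentamicin. Growth was read by luminescence after 1% n-decanal and expressed as percent inhibition versus untreated, in triplicate. Macrophage viability was checked by trypan blue.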

[7] = system: Mycobacterium tuberculosis; experiment: Antimicrobial activity against Mycobacterium tuberculosis H37Rv ATCC 27294 expressing luciferase reporter gene infected in mouse J774 macrophages assessed as intracellular growth inhibition at 1 uM after 4 days by luminometry relative to untreated control; type: functional; settings: H37Rv ATCC 27294, J774, 96 h, read-out: GI; in short: as §2
[8] = system: Mycobacterium tuberculosis; experiment: Antimicrobial activity against Mycobacterium tuberculosis H37Rv ATCC 27294 expressing luciferase reporter gene infected in mouse J774 macrophages assessed as intracellular growth inhibition at 2 uM after 4 days by luminometry relative to untreated control; type: functional; settings: H37Rv ATCC 27294, J774, 96 h, read-out: GI; in short: as §2
[9] = Therapeutic index, ratio of IC50 for human HepG2/C3A cells to GI50 for Mycobacterium tuberculosis H37Rv ATCC 27294; type: cell-based; settings: read-out: TI
In short: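 TI is NI50/GI50. NI50 came from a neutral red uptake assay in C3A hepatocytes (40,000 cells/well, 24 h exposure at 37 °C, 3 h dye, OD 530 nm with 620 nm reference): the concentration reducing dye uptake by 50%. GI50 came from the 6-day luminescent H37Rv assay.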

[10] = Cytotoxicity against human HepG2/C3A cells after 24 hrs by neutral red dye uptake assay; type: cell-based
[11] = system: Mycobacterium tuberculosis; experiment: Antimicrobial activity against Mycobacterium tuberculosis H37Rv ATCC 27294 expressing luciferase reporter gene assessed as growth inhibition after 6 days by luminometry; type: functional; settings: H37Rv ATCC 27294, 144 h
In short: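 Luminescent H37Rv (pSMT1, V. harveyi luciferase) was declumped by filtration, adjusted to 50,000 RLU/ml in 7H9-10% FCS, and exposed to serial compound dilutions in triplicate for 6 days at 37 °C. Light was read for 10 s after adding 1% n-decanal. GI50 is the concentration giving 50% growth reduction versus untreated culture.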

[12] = system: Mycobacterium tuberculosis; experiment: Antimicrobial activity against Mycobacterium tuberculosis H37Rv ATCC 27294 expressing luciferase reporter gene assessed as reduction in bacterial count after 6 days by luminometry; type: functional; settings: H37Rv ATCC 27294, 144 h
In short: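 MIC by serial dilution in the 6-day luminescent H37Rv assay (7H9-10% FCS, 50,000 RLU/ml inoculum, triplicate wells, n-decanal read-out). MIC is the concentration giving at least one log10 reduction in signal versus the untreated control.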

[13] = system: Mycobacterium intracellulare; experiment: Antimicrobial activity against Mycobacterium intracellulare; type: functional

Row | SMILES | inhibition of growth at 0.1 µM [1] [%] | inhibition of growth at 1 µM [2] [%] | inhibition of growth at 10 µM [3] [%] | GI50 (Mycobacterium ulcerans) [µM] | GI50 [4] [µM] | GI50 [5] [µM] | inhibition of growth at 0.5 µM [6] [%] | inhibition of growth at 1 µM [7] [%] | inhibition of growth at 2 µM [8] [%] | selectivity ratio [9] | IC50 [10] [µM] | GI50 [11] [µM] | MIC90 [12] [µM] | MIC [13] [µg/mL]
1 | Cc1nc(-c2ccc(F)cc2)cc2c1C(=O)c1ccccc1C2=O | 41 | 68 | 100 | – | – | – | – | – | – | – | – | – | – | –
2 | Cc1nccc2c1C(=O)c1ccccc1C2=O | 10 | 22 | 58 | – | – | – | – | – | – | – | – | – | – | –
3 | O=C1c2ccccc2C(=O)c2c(O)cc(-c3ccccc3)cc21 | 15 | 88 | 100 | 12.6 | 5.02 | 4.71 | 36.6 | 49 | 68.3 | 12.6 | 10.8 | 0.86 | 2.12 (≈ 0.637 µg/mL) | –
4 | Cc1ccc(-c2cc(O)c3c(c2)C(=O)c2ccccc2C3=O)cc1 | 21 | 35 | 98 | – | – | – | – | – | – | – | – | – | – | –
5 | CCOc1nc2c3c(ncc(Br)c3c1Br)-c1ccccc1C2=O | – | – | – | – | – | – | – | – | – | – | – | – | – | 25 (≈ 57.6 µM)
6 | Cc1cncc2c1C(=O)c1ccccc1C2=O | < 10 | 11 | 48 | – | – | – | – | – | – | – | – | – | – | –
7 | CN(C)/C=C/c1cncc2c1C(=O)c1ccccc1C2=O | < 10 | 17 | 53 | – | – | – | – | – | – | – | – | – | – | –
8 | O=C1c2ccccc2-c2nccc3cncc1c23 | 11 | 25 | 62 | – | – | – | – | – | – | – | – | – | – | –
9 | Cc1nc(-c2ccccc2)cc2c1C(=O)c1ccccc1C2=O | 21 | 66 | 98 | – | – | – | – | – | – | – | – | – | – | –
10 | COc1ccc(-c2cc3c(c(C)n2)C(=O)c2ccccc2C3=O)cc1 | 32 | 70 | 100 | – | – | – | – | – | – | – | – | – | – | –
11 | Cc1nc(-c2ccc(Cl)cc2)cc2c1C(=O)c1ccccc1C2=O | 42 | 68 | 100 | – | – | – | – | – | – | – | – | – | – | –
12 | COc1ccc(OC)c(-c2cc3c(c(C)n2)C(=O)c2ccccc2C3=O)c1 | < 10 | 35 | 86 | – | – | – | – | – | – | – | – | – | – | –
13 | Cc1ccc(-c2cc3c(c(C)n2)C(=O)c2ccccc2C3=O)cc1 | 54 | 63 | 99 | – | – | – | – | – | – | – | – | – | – | –
14 | Cc1nc(C(C)C)cc2c1C(=O)c1ccccc1C2=O | < 10 | 24 | 54 | – | – | – | – | – | – | – | – | – | – | –
15 | Cc1nc(C(C)(C)C)cc2c1C(=O)c1ccccc1C2=O | < 10 | 18 | 51 | – | – | – | – | – | – | – | – | – | – | –
16 | CN(C)/C=C/c1nc(-c2ccccc2)cc2c1C(=O)c1ccccc1C2=O | 45 | 100 | 100 | 8.65 | 4.89 | 3.68 | 13.4 | 34.6 | 49.5 | 46.9 | 24.4 | 0.52 | 1.4 (≈ 0.496 µg/mL) | –

Row | SMILES | inhibition of growth at 0.1 µM [1] [%] | inhibition of growth at 1 µM [2] [%] | inhibition of growth at 10 µM [3] [%] | GI50 (Mycobacterium ulcerans) [µM] | GI50 [4] [µM] | GI50 [5] [µM] | inhibition of growth at 0.5 µM [6] [%] | inhibition of growth at 1 µM [7] [%] | inhibition of growth at 2 µM [8] [%] | selectivity ratio [9] | IC50 [10] [µM] | GI50 [11] [µM] | MIC90 [12] [µM] | MIC [13] [µg/mL]
17 | CN(C)/C=C/c1nc(-c2ccc(F)cc2)cc2c1C(=O)c1ccccc1C2=O | 35 | 92 | 100 | 7.49 | 3.65 | 3.23 | 10.2 | 27.3 | 60.5 | 91 | 37.3 | 0.41 | 0.88 (≈ 0.328 µg/mL) | –
18 | CN(C)/C=C/c1nc(-c2ccc(Cl)cc2)cc2c1C(=O)c1ccccc1C2=O | 34 | 91 | 100 | 7.69 | 3.88 | 3.95 | 19.8 | 35.6 | 54.4 | 34.2 | 18.8 | 0.55 | 1.1 (≈ 0.428 µg/mL) | –
19 | COc1ccc(OC)c(-c2cc3c(c(/C=C/N(C)C)n2)C(=O)c2ccccc2C3=O)c1 | 35 | 47 | 87 | – | – | – | – | – | – | – | – | – | – | –
20 | Cc1ccc(-c2cc3c(c(/C=C/N(C)C)n2)C(=O)c2ccccc2C3=O)cc1 | 39 | 100 | 100 | 8.59 | 3.69 | 4.83 | 15.9 | 36.2 | 48.7 | 40.4 | 27.9 | 0.69 | 1.5 (≈ 0.553 µg/mL) | –
21 | CN(C)/C=C/c1nc(C(C)(C)C)cc2c1C(=O)c1ccccc1C2=O | 21 | 53 | 73 | – | – | – | – | – | – | – | – | – | – | –
22 | O=C1c2ccccc2-c2nccc3nc(-c4ccccc4)cc1c23 | 67 | 95 | 100 | 10.6 | 4.22 | 3.21 | 14.6 | 32.6 | 48.2 | 39.1 | 21.5 | 0.55 | 1.2 (≈ 0.37 µg/mL) | –
23 | O=C1c2ccccc2-c2nccc3nc(-c4ccc(F)cc4)cc1c23 | 53 | 100 | 100 | 9.23 | 3.98 | 3.56 | 15.3 | 30.2 | 65.5 | > 72.4 | > 50 | 0.69 | 1.5 (≈ 0.489 µg/mL) | –
24 | O=C1c2ccccc2-c2nccc3nc(-c4ccc(Cl)cc4)cc1c23 | 77 | 99 | 99 | – | – | – | 2.27 | 20.3 | 44.2 | > 69.4 | > 50 | 0.72 | 1.85 (≈ 0.634 µg/mL) | –
25 | COc1ccc(OC)c(-c2cc3c4c(nccc4n2)-c2ccccc2C3=O)c1 | 39 | 75 | 87 | – | – | – | – | – | – | – | – | – | – | –
26 | Cc1ccc(-c2cc3c4c(nccc4n2)-c2ccccc2C3=O)cc1 | 73 | 100 | 100 | – | – | – | 7 | 34.6 | 47.2 | 16.6 | 7.14 | 0.43 | 1.31 (≈ 0.422 µg/mL) | –
27 | CC(C)(C)c1ccc(-c2cc3c4c(nccc4n2)-c2ccccc2C3=O)cc1 | 32 | 41 | 73 | – | – | – | – | – | – | – | – | – | – | –
28 | CCc1ccnc2c1C(=O)c1ccccc1C2=O | – | – | – | – | – | – | – | – | – | – | – | – | – | 12.5 (≈ 52.7 µM)
29 | O=C1c2ccccc2-c2nccc3c2c1nc1ccccc13 [BENZOSAMPANGINE] | – | – | – | – | – | – | – | – | – | – | – | – | – | 0.39 (≈ 1.38 µM)
30 | Cc1ccnc2c1C(=O)c1ccccc1C2=O [CLEISTOPHOLINE] | – | – | – | – | – | – | – | – | – | – | – | – | – | 12.5 (≈ 56 µM)
31 | NNC(=O)c1ccncc1 [ISONIAZID] | 99 | 100 | 100 | – | – | – | 76.4 | 92.8 | 97.3 | – | – | 0.01 | 0.09 (≈ 0.0123 µg/mL) | –
